The source of these data is PubChem BioAssay.

Molecules are shown by their SMILES. Values without a mark were called inactive. Inconclusive results are not listed. Calls of active or inactive are those of the source.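 Rule for the calls, unless noted: active = RAM network inhibition above 8.4% in each of two replicates, 3 SD over the compound average; inconclusive = above 8.4% inhibition in only one replicate; inactive = 8.4% inhibition or less in each replicate.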

A short description of assay [1]: OD615 S. cerevisiae growth inhibition, permissive medium, pilot counter-assay, permissive growth control for S. cerevisiae lifespan shortening project (AID 705;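 active = growth inhibition above 25% in both replicates, a cutoff set 3 SD above the mean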). The note with it: OD615, 24 h, at 10 µM, stronger effect = higher value. The gist of the method: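 Timing: 24 h exposure, 30 °C / Material: Saccharomyces cerevisiae strain carrying genetically modified DeaD replicative-lifespan system / Signal: OD at 615 nm / Compound: 10 µM single dose, 0.25% DMSO / Medium: SC raffinose/galactose permissive medium / Evaluation: reduction in yeast growth (OD615)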

Assay [2] in a line: Restrictive medium S. cerevisiae growth inhibition, OD615, pilot screen of yeast lifespan reduction project, restrictive growth control (AID 706;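 active = growth inhibition above a set limit, 3 SD over mean compound inhibition, in both replicates, cut at about 43% in these data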;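 note: modified DeaD lifespan yeast strain shifted to restrictive glucose medium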). The note with it: OD615, 48 h, at 10 µM, stronger effect = higher value. Summed up:
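System: Engineered S. cerevisiae DeaD strain | Detection: OD615 | Buffer or medium: CSMM-D glucose medium | Doses: 10 µM compound, 0.25% DMSO | Timing: 4 h pre-growth plus 48 h compound exposure, 30 °C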

A short description of assay [3]: growth suppression of beta-catenin knockout HCT116, pilot screen, human colon tumor cells (AID 823;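 active = cell viability at or below a set limit in both duplicate runs, the limit being the all-compound median minus 4 SD, cut at about 23% in these data, passing the limit was not always enough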;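 note: 0% = wells killed by 20 µM Hyamine and 100% = untreated DMSO cell wells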). Particulars: CellTiter-Glo, 60 h, at 10 µM, stronger effect = lower value. (In general: ATP-based viability assays read luminescence as a measure of living cells.)
Assay [4] can be described thus: growth suppression of PTEN-deleted HCT116, pilot screen, cell-based, HCT116 clonal line, CellTiter-Glo (AID 824;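 active = viability at or below 27.92% in each of two runs, the all-compound median minus 4 SD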;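 note: 0% = 20 µM Hyamine control and 100% = vehicle cell control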). Particulars: 60 h, at 10 µM, stronger effect = lower value.
Assay [5] in a line: inhibitors of the yeast RAM network, pilot screen, dse1pr::URA3 reporter, 5-FOA selection (AID 869;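 active = inhibition over a set limit, the all-compound mean plus 3 SD, in both replicate runs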;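 note: 0% = DMSO wells with no growth and 100% = 10 µM 1-NA-PP1 with full growth; RAM network block rescues cells from 5-FOA so hits raise OD615 growth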). The note with it: S. cerevisiae dse1pr::URA3 5-FOA growth, OD615, 2 d; at 10 µM; stronger effect = higher value; strain carries analog-sensitive mutant Cbk1 kinase.
The nature of assay [6]: RAM signaling pathway blockade in yeast – S. cerevisiae, Pdr1DBD-CYC8 efflux-inhibited sensitized strain, primary screen (AID 1298).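 Note: 0% = DMSO untreated cells without growth and 100% = 10 µM 1-NA-PP1 full growth; higher means more yeast growth rescued from 5-FOA killing.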 The note with it: S. cerevisiae cbk1-as DSE1-URA3 strain, 5-FOA growth OD615, 2 d; at 50 µM; stronger effect = higher value.
Assay [7] can be described thus: viability gain of MRP-1-high H69AR cells under doxorubicin, pilot screen, MRP-1 activator project, CellTiter-Glo, duplicate (AID 807;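 active = viability increase at or above a cutoff of the median across tested compounds plus 3 SD, cut at about 8.5% in these data, passing the limit was not always enough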;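 note: compound pretreatment 18-22 h then 72 h combined with doxorubicin; 0% = doxorubicin alone and 100% = vehicle without doxorubicin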). The note with it: H69AR viability with doxorubicin, CellTiter-Glo luminescence; at 10 µM; stronger effect = higher value.

`Cc1cccc(-n2ncc3c(N4CC(C)CC(C)C4)ncnc32)c1` (configuration not stated): the growth inhibition in assay [1] was -1.33%; in assay [2] it was -3.92%. The viability in assay [3] is 59.9%; in assay [4] it was 78.1%. Moreover, in assay [5], the inhibition is 1.74%. Further, the RAM network inhibition in assay [6] was 6.19%.
On to `CSc1nc2c(cnn2-c2ccc(C)c(C)c2)c(=O)[nH]1`, for which the growth inhibition in assay [1] is 3.89%; in assay [2] it was 1.82%. In addition, the viability increase in assay [7] is -8.82%. Further, the inhibition in assay [5] is 2.08%. Besides, in assay [6], the RAM network inhibition was 0.57%.
Turning to `CCOc1ccc2nc3ccc4[nH]onc4c3c2c1`, the growth inhibition is 0.485% in assay [1] and 1.57% in assay [2]. Moreover, the values for the viability in assay [3] and in assay [4] were 74.8% and 66.5%, respectively. The inhibition in assay [5] was 2.8%. Also, the RAM network inhibition in assay [6] was 6.1%.
For `COc1ccc(-n2c(Cc3cc(=O)[nH]c(=O)[nH]3)nnc2SCC(=O)N2CCC(C)CC2)cc1`, the growth inhibition in assay [1] was -11.5%; in assay [2] it was 4.4%. Moreover, the viability is 98.2% in assay [3] and 96.9% in assay [4]. The inhibition in assay [5] is 2.92%. For the same compound, the RAM network inhibition in assay [6] is 0.47%.
Regarding `CCCCc1ccc(-c2nc(-c3ccncc3)no2)cc1`, the growth inhibition in assay [1] was -16.1%; in assay [2], -3.25%. Further, the viability is 65.8% in assay [3] and 75.9% in assay [4]. Also, the inhibition in assay [5] was 3.17%. For the same compound, in assay [6], the RAM network inhibition was 3.23%.
As for `N#Cc1nc(COc2cccc(Cl)c2)oc1N1CCCC1`, the results for the growth inhibition in assay [1] and in assay [2] were 4.94% and 11.2%, respectively. In addition, the viability in assay [3] and in assay [4] was 82.7% each time. The inhibition in assay [5] is -0.7%. Further, the RAM network inhibition in assay [6] was 0.47%.
Consider `O=C(CCc1ccccc1)Nc1nnc(-c2ccc3c(c2)CCCC3)o1`, for which the figures for the growth inhibition in assay [1] and in assay [2] were -1.89% and 11.3%, respectively. In addition, the figures for the viability in assay [3] and in assay [4] were 53.6% and 72.1%, respectively. Also, in assay [5], the inhibition was 0.09%. The RAM network inhibition in assay [6] was 5.06%.
Consider `CCc1ccc(C2CC(c3ccccc3C)n3nc(N)nc3N2)cc1` (configuration not stated), for which the figures for the growth inhibition in assay [1] and in assay [2] were 7.95% and -3.1%, respectively. Also, the viability in assay [3] was 87.5%; in assay [4], 79.6%. In assay [5], the inhibition was 0.19%. Also, in assay [6], the RAM network inhibition was 6.27%.
Consider `Cc1ccc(N2C(=O)Nc3ccc(Br)cc3C2(O)C(=O)NCCCN(C)C)cc1C` (configuration not stated), for which the growth inhibition in assay [1] is -7.06%; in assay [2], -9.65%. Further, the values for the viability in assay [3] and in assay [4] were 91.7% and 98.7%, respectively. Also, in assay [5], the inhibition was 0.615%. For the same compound, in assay [6], the RAM network inhibition was 3.58%.
Regarding `O=C1Cc2ccccc2C(=O)N1CCc1ccccc1`, the figures for the growth inhibition in assay [1] and in assay [2] were 12.3% and 66% (active), respectively. Also, the viability in assay [3] is 97.2%; in assay [4], 92.8%. In assay [5], the inhibition is 1.75%. Also, in assay [6], the RAM network inhibition is 2.61%.
`COc1ccc(Cl)cc1N1C(=O)C2CCCN2C1c1ccc(F)c(F)c1` (configuration not stated): the growth inhibition in assay [1] is -5.22%; in assay [2] it was -6.92%. Also, the viability was 98.1% in assay [3] and 92.7% in assay [4]. For the same compound, the inhibition in assay [5] was 1.33%. Further, in assay [6], the RAM network inhibition was 6.15%.
`CCc1nnc(NC(=O)c2ccc(S(=O)(=O)N(CC)CC)cc2)s1`: the figures for the growth inhibition in assay [1] and in assay [2] were -7.41% and -3.27%, respectively. In addition, the figures for the viability in assay [3] and in assay [4] were 104% and 90.9%, respectively. For the same compound, in assay [5], the inhibition is 1.52%. The RAM network inhibition in assay [6] was -0.37%.
With `Cc1onc(-c2ccccc2)c1C(=O)Nc1nnc(N(C)Cc2ccccc2)s1`, the growth inhibition in assay [1] was -12.4%; in assay [2], -20.5%. Also, the viability in assay [3] was 89.8%; in assay [4], 88.8%. Further, the inhibition in assay [5] is 1.02%. Also, the RAM network inhibition in assay [6] is 9.12%.
Consider `COc1ccc(OC)c(C2CC(=O)N3CN(c4ccc(C)c(Cl)c4)CSC3=C2C#N)c1` (configuration not stated), for which the growth inhibition in assay [1] is -0.805%. Besides, the viability increase in assay [7] was -3.72%. For the same compound, the figures for the viability in assay [3] and in assay [4] were 90.6% and 94.4%, respectively. For the same compound, in assay [5], the inhibition is 2.44%. Moreover, the RAM network inhibition in assay [6] is 7.86%.
In the case of `Oc1c(CN2CCc3ccccc3C2)cc(Cl)c2cccnc12`, in assay [1], the growth inhibition was 5.68%. In addition, the viability increase in assay [7] is -9.01%. For the same compound, the viability in assay [3] was 1.27% (active); in assay [4] it was 0.66% (active). Moreover, the inhibition in assay [5] was -1.5%. Further, the RAM network inhibition in assay [6] was -2.41%.
For `O=c1c2ccccc2[nH]c(=S)n1Cc1cccnc1`, the growth inhibition in assay [1] was 6.04%. Moreover, the viability increase in assay [7] is -0.83%. Also, the viability in assay [3] was 103%; in assay [4], 92.5%. In addition, the inhibition in assay [5] was -0.605%. For the same compound, in assay [6], the RAM network inhibition was 1.73%.
Turning to `CN(c1ccccc1)S(=O)(=O)c1ccc(C(=O)Nc2nccs2)cc1`, the growth inhibition in assay [1] is -17.4%; in assay [2], -19.6%. For the same compound, the figures for the viability in assay [3] and in assay [4] were 84.8% and 83.3%, respectively. Also, the inhibition in assay [5] was 3.73%. In addition, the RAM network inhibition in assay [6] is 4.85%.
Turning to `Clc1ccccc1CSc1nnc(-c2ccccn2)n1Cc1ccco1`, the growth inhibition in assay [1] is -5.1%. Moreover, in assay [7], the viability increase was -5.33%. For the same compound, the values for the viability in assay [3] and in assay [4] were 74.8% and 79%, respectively. Moreover, the inhibition in assay [5] is 1.92%. Also, the RAM network inhibition in assay [6] was 2.52%.

By viability is commonly meant a read-out of living cells in per cent, often relative to untreated cells. In general, inhibition refers to the drop in the measured response relative to a control, in per cent.
